# The list is not random: actives were taken first. Their share in the collection is about 8.9%.
# b-catenin transl – beta-catenin nuclear translocation modulation | HeLa beta-catenin nuclear translocation, immunofluorescence imaging | 190,000 compounds, 0.3% hits | nuclear translocation activity, % at 5 µM;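 active = nuclear translocation activity above 50% at 5 µM, with a well cell count of 50 or more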;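 note: per-cell ratio of nuclear to cytoplasmic median beta-catenin stain intensity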
#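 Test system: human HeLa cell line; Doses: 5 µM primary, 0.02–20 µM confirmation; Incubation: 24 h compound exposure, 37°C; Detection: beta-catenin immunofluorescence imaging with DAPI; Read-out: beta-catenin nuclear/cytoplasmic ratio, % activation.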
# MT stabilize HCS – microtubule stabilization, imaging screen; AID 2205; 200,000 compounds, 0.83% hits; % tubulin-high responders, % at 10 µM; HeLa tubulin immunostaining HCS, 24 h; share of cells brighter than vehicle mean+2SD;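 active = plate Z-score above 3 for both tubulin-high and condensed-nucleus cell shares, with cell loss under 80%, at 10 µM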;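 note: anti alpha tubulin signal scored within the nucleus-defined area of each cell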
# Dynein cargo inh – dynein cargo transport inhibition | 3617.4 mouse cells, GR-EGFP nuclear translocation imaging; test concentration mostly 20 µM; stimulated with dexamethasone, 1 µM; active compounds read low | z-score, hits read low | 220,000 compounds, 0.47% hits;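 active = plate z-score of nuclear minus cytoplasmic receptor signal below a set negative limit, without overly bright fluorescence or cell loss, cut at about -3.5 in these data, passing the limit was not always enough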;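 note: z-score of nuclear minus cytoplasmic ring GR-EGFP intensity difference per well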
#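 Buffer or medium: tet-free medium with charcoal-stripped serum / Also added: dexamethasone agonist, 1.0 µM final, for 30 min / Timing: induction 48 h, compound 1 h, agonist 30 min / Measured by: high-content fluorescence imaging after fixation / Read-out: nuclear-to-cytoplasmic GR-EGFP distribution per well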
# L major viab – Leishmania major promastigote growth inhibition. inhibition, % at 10 µM. AID 1063. Leishmania major promastigotes, resazurin fluorescence viability. 200,000 compounds, 9% hits; in the data active = inhibition above about 50%;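 note: promastigotes grown with compound for 44 hours at 28 °C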
# HSV replic up – increases HSV replication in cells | HSV replication augmentation in cells, fold increase | maximum fold increase | 220,000 compounds, 0.005% hits; in the data active = maximum fold increase above about 1.5; tested in PC3 cells
# Hits are given with their value; 0 = inactive; ? = inconclusive; - = no result given.
SMILES,b-catenin transl,MT stabilize HCS,Dynein cargo inh,L major viab,HSV replic up
O=C1NC(=O)C(=Cc2cc([N+](=O)[O-])ccc2N2CCCCC2)C(=O)N1,0,0,0,97,0
CCCn1c(C(=O)c2ccccc2)nc2ccccc21,0,0,0,0,0
O=C(/C=C/c1ccccc1)c1c(O)n(CCc2ccccc2)c(=O)[nH]c1=O,0,0,0,60,0
O=C1NC(=O)N(c2ccc3c(c2)OCO3)C(=O)/C1=C\c1ccc(-c2ccccc2C(=O)O)o1,0,-,0,-,0
Cc1ccc(C(=O)Nc2ccc(Cl)cc2C(=O)c2ccccc2)cc1,-,0,0,99,0
COc1ccc(-c2nc3ccccc3c(=O)o2)cc1,0,0,0,0,0
CCCC[n+]1cc(/N=C(\[O-])OC)on1,-,0,0,0,0
COc1ccc(N2C(=O)CC(N3CCC(n4c(=O)[nH]c5ccccc54)CC3)C2=O)cc1 (centres undefined),-,0,0,0,0
C=C(C=O)CC1CC(O)[C@]2(C)OC3CC4OC5C[C@]6(C)O[C@]7(C)CCC8OC9C[C@]%10(C)OC%11C(C)=CC(=O)OC%11CC%10OC9C[C@@H](C)C8OC7CC6O[C@]5(C)CC5OC5C4OC3CC2O1 (some centres undefined),0,0,0,101,0
COC(=O)C(C)Oc1cc(C)cc2oc(=O)c3c(c12)CCC3 (centres undefined),0,0,0,0,0
O=C(N/N=C/c1c(O)n(Cc2ccccc2)c(=O)[nH]c1=O)c1ccccc1O,0,0,0,0,0
O=C(CN1CC=C(c2ccccc2)CC1)NC(=O)NCc1ccccc1,0,0,0,0,0
CSc1ccc(C(=O)C2CCCN(C)C2)cc1 (centres undefined),0,0,0,72,0
NCCc1c[nH]c2ccccc12,0,0,0,0,0
COc1ccc(CCNCc2ccc(SC)cc2)cc1,-,0,0,63,0
CCN1CCC(O)(c2ccccc2)C(C(=O)c2ccccc2)C1 (centres undefined),-,0,0,80,0
CN1CCN(c2ccc([N+](=O)[O-])c(SCCO)c2)CC1,0,0,0,0,0
Cc1nnc2ccc(N3CCN(C)CC3)nn12,0,0,0,0,0
O=C(Nc1ccccc1)NC1CC2CCC(C1)N2 (centres undefined),0,0,0,0,0
Cc1ccc(OCC(=O)N2CCN(Cc3ccc4c(c3)OCO4)CC2)cc1,0,0,0,83,0
COc1ccc(C2NCCc3[nH]cnc32)cc1 (centres undefined),0,0,0,0,0
O=[N+]([O-])c1ccc(N2CCNCC2)cc1N1CCCCCC1,0,0,0,99,0
CCCCn1c(O)c(C=NCc2ccc3c(c2)OCO3)c(=O)[nH]c1=O,0,-,0,-,0
Fc1ccc(Cn2nnnc2C(c2ccc(Cl)cc2)N2CC=C(c3ccc(F)cc3)CC2)cc1 (centres undefined),0,0,0,99,0
Cc1cc(C=C2C(=O)N(C)C(=S)N(C)C2=O)c(C)n1-c1ccncc1,0,-,0,-,0
SMILES,b-catenin transl,MT stabilize HCS,Dynein cargo inh,L major viab,HSV replic up
CCn1ccnc1CN1CCCC(C(=O)c2ccc(SC)cc2)C1 (centres undefined),0,0,0,0,0
CC(C)(C)C(O)C(Oc1ccc(Cl)cc1)n1cncn1 (centres undefined),0,0,0,82,0
CCOP(=O)(OCC)C(c1ccccc1)N(C)C=O (centres undefined),0,0,0,0,0
Clc1ccc(C(c2ccccc2)c2ncc[nH]2)cc1 (centres undefined),0,0,0,0,0
Cc1cc(/C=C2\C(=O)NC(=O)N(c3cccc(F)c3)C2=O)c(C)n1-c1cc(C(=O)O)cc(C(=O)O)c1,0,0,0,0,0
O=[N+]([O-])c1cc(F)c(N2CCCCCC2)cc1N1CCNCC1,0,0,0,101,0
Cc1ccc(OCC(=O)N2CCN(CC3CC4C=CC3C4)CC2)cc1 (centres undefined),0,0,0,78,0
CCOC(=O)Cn1cc([N+](=O)[O-])nc1[N+](=O)[O-],0,0,0,99,0
Cc1ccc(C2N3CCCN23)cc1 (centres undefined),0,-,0,-,0
CN(C)[C@@H]1C(=O)C(C(N)=O)=C(O)[C@@]2(O)C(=O)C3=C(O)c4c(O)cccc4[C@@](C)(O)[C@H]3[C@H](O)[C@@H]12,-,0,0,0,?
C=CCN1C(=O)NC(=O)/C(=C/c2cnc(SC)nc2)C1=O,0,0,0,0,0
